Measured values: ChEMBL document CHEMBL3758168, “Hybrid triazoles: Design and synthesis as potential dual inhibitor of growth and efflux inhibition in tuberculosis” (Eur J Med Chem, 2016)
In brackets after ≈: the same amount, converted by molar mass.

Legend:
[1] = system: Mycobacterium tuberculosis; assay: Modulation factor, ratio of ethidium bromide MIC to compound MIC for Mycobacterium tuberculosis H37Rv ATCC 27294T at 128 ug/ml in presence of ethidium bromide; format: functional
[2] = system: Mycobacterium tuberculosis; assay: Modulation factor, ratio of refampin MIC to compound MIC for Mycobacterium tuberculosis H37Rv ATCC 27294T at 128 ug/ml in presence of refampin; format: functional
[3] = system: Mycobacterium tuberculosis; assay: Antibacterial activity against Mycobacterium tuberculosis H37Rv ATCC 27294T assessed as amikacin MIC at 64 ug/ml after 7 days by microdilution checkerboard assay; format: functional; conditions: 168 h
How it was run: (§1)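 Two-dimensional checkerboard in H37Rv at 10^5 CFU/ml in MB7H9/OADC. Partner drug (amikacin, EtBr, isoniazid, ofloxacin or rifampin) two-fold serially diluted across columns 3-11. Test compound two-fold serially diluted down rows 2-6. Plates incubated 7 days at 37 °C, then MTT added overnight. […] Run in triplicate.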

[4] = Ratio of compound IC50 to thioridazine IC50 for human MDM; format: ADME; conditions: read-out: Ratio IC50
[5] = system: Mycobacterium tuberculosis; assay: Antibacterial activity against Mycobacterium tuberculosis H37Rv ATCC 27294T assessed as isoniazid MIC at 32 ug/ml after 7 days by microdilution checkerboard assay; format: functional; conditions: 168 h; how it was run: as §1
[6] = system: Mycobacterium tuberculosis; assay: Antibacterial activity against Mycobacterium tuberculosis H37Rv ATCC 27294T assessed as ofloxacin MIC at 8 ug/ml after 7 days by microdilution checkerboard assay; format: functional; conditions: 168 h; how it was run: as §1
[7] = system: Mycobacterium tuberculosis; assay: Antibacterial activity against Mycobacterium tuberculosis H37Rv ATCC 27294T assessed as rifampin MIC at 64 ug/ml after 7 days by microdilution checkerboard assay; format: functional; conditions: 168 h
How it was run: (§2)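 M. tuberculosis H37Rv grown in MB7H9 + 10% OADC at 37 °C to OD600 0.8; plates inoculated at 10^5 CFU/ml. Rifampicin two-fold serially diluted across columns, test compound two-fold diluted down rows (two-dimensional checkerboard). Sealed, 37 °C for seven days, then MTT added and incubated overnight. MIC read as no colour change. Triplicate.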

[8] = system: Mycobacterium tuberculosis; assay: Antibacterial activity against Mycobacterium tuberculosis H37Rv ATCC 27294T assessed as ethidium bromide MIC at 2 ug/ml after 7 days by microdilution checkerboard assay; format: functional; conditions: 168 h; how it was run: as §1
[9] = system: Mycobacterium tuberculosis; assay: Anti-tubercular activity against Mycobacterium tuberculosis H37Rv ATCC 27294T after 7 days by mircodilution method; format: functional; conditions: 168 h
How it was run: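 H37Rv grown static in MB7H9 + 10% OADC at 37 °C to OD600 0.8, then diluted to about 10^5 cells/ml. Mixed 1:1 with two-fold serial dilutions in MB7H9/OADC and incubated 7 days at 37 °C. MTT added to final 2.5% and plates incubated overnight. MIC is the lowest concentration with no colour change. Run in triplicate.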

[10] = system: Mycobacterium tuberculosis; assay: Antibacterial activity against Mycobacterium tuberculosis H37Rv ATCC 27294T assessed as ofloxacin MIC at 128 ug/ml after 7 days by microdilution checkerboard assay; format: functional; conditions: 168 h; how it was run: as §1
[11] = system: Mycobacterium tuberculosis; assay: Antibacterial activity against Mycobacterium tuberculosis H37Rv ATCC 27294T assessed as rifampin MIC at 8 ug/ml after 7 days by microdilution checkerboard assay; format: functional; conditions: 168 h; how it was run: as §2
[12] = system: Mycobacterium tuberculosis; assay: Antibacterial activity against Mycobacterium tuberculosis H37Rv ATCC 27294T assessed as rifampin MIC at 16 ug/ml after 7 days by microdilution checkerboard assay; format: functional; conditions: 168 h; how it was run: as §2
[13] = system: Mycobacterium tuberculosis; assay: Antibacterial activity against Mycobacterium tuberculosis H37Rv ATCC 27294T assessed as ofloxacin MIC at 32 ug/ml after 7 days by microdilution checkerboard assay; format: functional; conditions: 168 h; how it was run: as §1
[14] = system: Mycobacterium tuberculosis; assay: Antibacterial activity against Mycobacterium tuberculosis H37Rv ATCC 27294T assessed as isoniazid MIC at 16 ug/ml after 7 days by microdilution checkerboard assay; format: functional; conditions: 168 h; how it was run: as §1
[15] = system: Mycobacterium tuberculosis; assay: Antibacterial activity against Mycobacterium tuberculosis H37Rv ATCC 27294T assessed as amikacin MIC at 128 ug/ml after 7 days by microdilution checkerboard assay; format: functional; conditions: 168 h; how it was run: as §1
[16] = system: Mycobacterium tuberculosis; assay: Modulation factor, ratio of isoniazid MIC to compound MIC for Mycobacterium tuberculosis H37Rv ATCC 27294T at 128 ug/ml in presence of isoniazid; format: functional
[17] = system: Mycobacterium tuberculosis; assay: Antibacterial activity against Mycobacterium tuberculosis H37Rv ATCC 27294T assessed as rifampin MIC at 32 ug/ml after 7 days by microdilution checkerboard assay; format: functional; conditions: 168 h; how it was run: as §2
[18] = system: Mycobacterium tuberculosis; assay: Antibacterial activity against Mycobacterium tuberculosis H37Rv ATCC 27294T assessed as ethidium bromide MIC at 32 ug/ml after 7 days by microdilution checkerboard assay; format: functional; conditions: 168 h; how it was run: as §1
[19] = system: Mycobacterium tuberculosis; assay: Antibacterial activity against Mycobacterium tuberculosis H37Rv ATCC 27294T assessed as ofloxacin MIC at 16 ug/ml after 7 days by microdilution checkerboard assay; format: functional; conditions: 168 h; how it was run: as §1
[20] = system: Mycobacterium tuberculosis; assay: Antibacterial activity against Mycobacterium tuberculosis H37Rv ATCC 27294T assessed as isoniazid MIC at 128 ug/ml after 7 days by microdilution checkerboard assay; format: functional; conditions: 168 h; how it was run: as §1
[21] = system: Mycobacterium tuberculosis; assay: Modulation factor, ratio of ofloxacin MIC to compound MIC for Mycobacterium tuberculosis H37Rv ATCC 27294T at 128 ug/ml in presence of ofloxacin; format: functional
[22] = system: Mycobacterium tuberculosis; assay: Antibacterial activity against Mycobacterium tuberculosis H37Rv ATCC 27294T assessed as isoniazid MIC at 2 ug/ml after 7 days by microdilution checkerboard assay; format: functional; conditions: 168 h; how it was run: as §1
[23] = system: Mycobacterium tuberculosis; assay: Antibacterial activity against Mycobacterium tuberculosis H37Rv ATCC 27294T assessed as ofloxacin MIC at 2 ug/ml after 7 days by microdilution checkerboard assay; format: functional; conditions: 168 h; how it was run: as §1
[24] = system: Mycobacterium tuberculosis; assay: Modulation factor, ratio of refampin MIC to compound MIC for Mycobacterium tuberculosis H37Rv ATCC 27294T at 64 ug/ml in presence of refampin; format: functional
[25] = system: Mycobacterium tuberculosis; assay: Modulation factor, ratio of amikacin MIC to compound MIC for Mycobacterium tuberculosis H37Rv ATCC 27294T at 128 ug/ml in presence of amikacin; format: functional
[26] = system: Mycobacterium tuberculosis; assay: Antibacterial activity against Mycobacterium tuberculosis H37Rv ATCC 27294T assessed as amikacin MIC at 2 ug/ml after 7 days by microdilution checkerboard assay; format: functional; conditions: 168 h; how it was run: as §1
[27] = system: Mycobacterium tuberculosis; assay: Antibacterial activity against Mycobacterium tuberculosis H37Rv ATCC 27294T assessed as ofloxacin MIC at 64 ug/ml after 7 days by microdilution checkerboard assay; format: functional; conditions: 168 h; how it was run: as §1
[28] = Cytotoxicity against human MDM assessed as cell viability after 3 days by Alamar blue dye-based fluorocytometric analysis relative to control; conditions: 72 h
[29] = system: Mycobacterium tuberculosis; assay: Antibacterial activity against Mycobacterium tuberculosis H37Rv ATCC 27294T assessed as ethidium bromide MIC at 8 ug/ml after 7 days by microdilution checkerboard assay; format: functional; conditions: 168 h; how it was run: as §1
[30] = system: Mycobacterium tuberculosis; assay: Antibacterial activity against Mycobacterium tuberculosis H37Rv ATCC 27294T assessed as isoniazid MIC at 64 ug/ml after 7 days by microdilution checkerboard assay; format: functional; conditions: 168 h; how it was run: as §1
[31] = system: Mycobacterium tuberculosis; assay: Antibacterial activity against Mycobacterium tuberculosis H37Rv ATCC 27294T assessed as rifampin MIC at 4 ug/ml after 7 days by microdilution checkerboard assay; format: functional; conditions: 168 h; how it was run: as §2
[32] = system: Mycobacterium tuberculosis; assay: Antibacterial activity against Mycobacterium tuberculosis H37Rv ATCC 27294T assessed as ethidium bromide MIC at 128 ug/ml after 7 days by microdilution checkerboard assay; format: functional; conditions: 168 h; how it was run: as §1

Question: Which results are given for `CCCSc1nnc(COc2ccccc2C2=NOC(c3ccc(Cl)cc3Cl)C2)n1NC(=O)CCl` (configuration not stated)?
Answer: Ratio [1]: 32; Ratio [2]: 64; MIC [3]: 1 µg/mL; selectivity ratio [4]: 3; MIC [5]: 0.1 µg/mL; MIC [6]: 1 µg/mL; MIC [7]: 0.25 µg/mL; MIC [8]: 12.5 µg/mL; MIC [9]: 64 µg/mL (≈ 115 µM); MIC [10]: 0.625 µg/mL; MIC [11]: 0.5 µg/mL; MIC [12]: 0.5 µg/mL; MIC [13]: 1 µg/mL; MIC [14]: 0.1 µg/mL; MIC [15]: 0.125 µg/mL; Ratio [16]: 64; MIC [17]: 0.5 µg/mL; MIC [18]: 12.5 µg/mL; MIC [19]: 1 µg/mL; MIC [20]: 0.00156 µg/mL; Ratio [21]: 32; MIC [22]: 0.1 µg/mL; MIC [23]: 2 µg/mL; Ratio [24]: 4; Ratio [25]: 16; MIC [26]: 1 µg/mL; MIC [27]: 1 µg/mL; IC50 [28]: 28.7 µg/mL (≈ 51.7 µM); MIC [29]: 12.5 µg/mL; MIC [30]: 0.1 µg/mL; MIC [31]: 0.5 µg/mL; MIC [32]: 0.39 µg/mL
